KCNK3 block = human KCNK3 channel inhibitors, primary screen, CHO cells, FluxOR thallium flux, B-score; FluxOR fluorescence; stronger effect = lower value; B-score at 10 µM; 340,000 compounds, 0.84% hits; AID 602410, 2012;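 active = B-score under library mean minus 4 SD, starting fluorescence ratio at most library mean plus 5 SD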;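 also: more negative B-score means stronger inhibition of thallium flux through KCNK3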
KCNK9 block = KCNK9 potassium channel inhibitors, primary screen, HEK293 cells, thallium flux. Potassium channel subfamily K member 9 (Homo sapiens), Q9NPC2. FluxOR thallium flux fluorescence; stronger effect = lower value. B-score at 10 µM. 310,000 compounds, 1.2% hits;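 active = ratio B-score over 3 SD below the library mean, with starting fluorescence within 5 SD of its mean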;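 also: negative B-score means less thallium flux so channel inhibition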
KCNQ1 act = potentiators or activators of KCNQ1 channel, primary screen, cell-based, thallium flux, high-throughput; B-score at 10 µM; CHO-K1 KCNQ1, thallium flux FluxOR fluorescence; stronger effect = higher value; Potassium voltage-gated channel subfamily KQT member 1 (Homo sapiens), P51787; AID 2648, 2010; 310,000 compounds, 0.35% hits;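 active = fluorescence ratio B-score, a plate-corrected score, at least three library SD, with initial intensity B-score within 5 SD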
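System: CHO-K1 cells stably expressing KCNQ1 / Medium: assay buffer for compound exposure, DMSO matched across wells / Reagent: thallium- and potassium-containing depolarizing buffer / Compound: one concentration, matched DMSO / Incubation: 20 min compound pretreatment at room temperature / Measured by: kinetic FluxOR fluorescence, 10 s baseline plus 110 s post-stimulus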
hERG rescue = hERG rescue from dofetilide block, primary screen, cell-based, CHO-hERG, FluxOR thallium flux, dofetilide IC70. dofetilide IC70 present. activation (rescue from dofetilide block), less the hit threshold, % at 10 µM. 310,000 compounds, 0.51% hits. AID 1511, 2009;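 active = activation above the mean of controls blocked by dofetilide plus 5 SD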;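 also: thallium influx through hERG after potassium depolarization seen as dye fluorescence rise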
Kir21 block = inhibitors of mouse Kir2.1 inward-rectifier potassium channel; Inward rectifier potassium channel 2 (Mus musculus), P35561; HEK293-Kir2.1, FluxOR thallium flux fluorescence; stronger effect = lower value; B-score at 10 µM; 310,000 compounds, 0.85% hits;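 active = fluorescence ratio B-score at or below minus 3 SD of library scores, with starting-brightness B-score within 2 SD, cut at about -4.2 in these data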;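 also: channel flux triggered by added potassium and thallium sulfate stimulus; B-score of peak minus minimum fluorescence over baseline after thallium stimulus; more negative B-score means stronger Kir2.1 block with less thallium influx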
Target sequence (P35561 whole entry, looked up): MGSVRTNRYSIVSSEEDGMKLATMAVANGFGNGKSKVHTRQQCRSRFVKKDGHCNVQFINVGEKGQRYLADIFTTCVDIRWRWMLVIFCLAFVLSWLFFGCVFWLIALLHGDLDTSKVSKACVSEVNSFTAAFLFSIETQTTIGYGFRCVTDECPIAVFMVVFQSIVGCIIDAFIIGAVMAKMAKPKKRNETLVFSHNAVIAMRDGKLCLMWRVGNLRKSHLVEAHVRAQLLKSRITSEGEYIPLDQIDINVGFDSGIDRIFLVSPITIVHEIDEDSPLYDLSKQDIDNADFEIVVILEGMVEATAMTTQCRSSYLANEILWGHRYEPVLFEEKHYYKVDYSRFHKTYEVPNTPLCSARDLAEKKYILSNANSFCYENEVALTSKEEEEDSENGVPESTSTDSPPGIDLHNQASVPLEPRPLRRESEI
KCNQ1 inh = inhibitors of human KCNQ1 channel, primary screen, cell-based, thallium flux, high-throughput | B-score at 10 µM | 310,000 compounds, 1.3% hits | CHO-K1 KCNQ1, FluxOR thallium flux fluorescence; stronger effect = higher value | AID 2642, 2010;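 active = compounds whose thallium flux B-score, printed positive for inhibition, exceeds three library SD while starting fluorescence stays within three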;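 also: channel opened by potassium depolarization with thallium stimulus after 20 min compound exposure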
Starred values were filed as active, the others as inactive; i = inactive; nt = no result shown. Hits are enriched below; roughly 3.7% of the tested compounds scored in any of these assays.

SMILES	KCNK3 block	KCNK9 block	KCNQ1 act	hERG rescue	Kir21 block	KCNQ1 inh
CCc1ccc(OCCOCC(O)CN2CCN(Cc3ccc(Cl)cc3)CC2)cc1 (stereo unspecified)	i	i	i	-14.2	-9.06*	i
COc1ccc(/C=C(\NC(=O)c2ccccc2)C(=O)N2CCC(C)CC2)cc1	i	nt	nt	nt	nt	nt
O=C(C1CCC(=O)N(C2CCCC2)C1)N1CCC(Oc2ccccc2Cl)CC1 (stereo unspecified)	i	i	i	-6.2	2.02	i
O=C(NCCN1CCOCC1)c1ccc2c(c1)N(Cc1cccc(F)c1)C(=O)c1ccccc1S2	i	i	i	-16.1	0.56	i
N#CC1=C(N)Oc2ccc3ccc(O)cc3c2C1c1ccsc1 (stereo unspecified)	i	i	i	-22.0	-5.05*	i
OCCNCc1cc(Br)ccc1OCc1ccc(Cl)cc1Cl	i	i	i	-20.6	-0.26	i
Cc1nnc2sc(SCC(=O)Nc3ccc(Cl)cc3)nn2c1=O	i	i	i	-7.7	0.01	i
CN(C[C@H](Cc1ccccc1)N(C[C@H](Cc1ccccc1)N(CCC(C)(C)C)N=O)N=O)N=O	i	i	i	-11.9	-0.46	8*
Cc1cc(C(=O)CSc2nnc(-c3ccccc3F)o2)c(C)n1Cc1cccs1	i	i	i	-18.1	-0.86	i
CC(=O)c1ccccc1NC(=O)COC(=O)c1cc(C)oc1C	i	nt	nt	nt	nt	nt
CC(=O)Nc1ccc(C(=O)COC(=O)c2cc(C)oc2C)c(F)c1	i	nt	nt	nt	nt	nt
OCCNCc1ccc(OCc2ccc(Cl)cc2Cl)cc1	i	i	i	-18.0	-7.48*	i
Fc1cccc(/C=N/NC(=S)Nc2ccccc2Cl)c1	i	i	i	6.8*	-0.57	i
O=C(NNC(=O)c1ccccc1Cl)c1ccc(-n2cncn2)c([N+](=O)[O-])c1	i	nt	nt	nt	nt	nt
CCOc1ccccc1NC(=O)CSc1nc2cc(O)ccc2c(=O)n1-c1ccc(OC)c(OC)c1	i	i	i	-11.0	-0.11	i
C[C@H](CO)N1C[C@H](C)[C@@H](CN(C)C(=O)Nc2ccc(C(F)(F)F)cc2)Oc2c(NC(=O)Cc3ccccc3)cccc2C1=O	i	nt	nt	nt	nt	nt
C#CCOc1ccc(Cl)cc1/C=N/O	i	i	i	-2.6	-1.36	i
CCc1cccc(CC)c1NC(=O)COC(=O)C1(c2ccc(Cl)cc2)CCCC1	i	-7.13*	i	-11.8	-0.02	i
O=C(Cc1ccc(F)cc1)Nc1ccccc1N1CCCC1	i	i	i	-9.4	-5.43*	i
CC(C)(C)[C@H]1CCC(=O)N([C@H](CSc2ccccc2)Cc2ccccc2)CC1	i	-6.85*	i	-9.3	-1.38	i
CCc1c2ccccc2nn1-c1ccccc1C(=O)C(C)=O	i	i	i	-2.3	-4.83*	i
Cc1nc2c(O)cccc2cc1CO	i	i	i	-4.5	-0.03	i
COC(=O)c1ccc(C(C(=O)NC2CCCCC2)N(Cc2ccccc2)C(=O)Cc2cccs2)cc1 (stereo unspecified)	i	i	i	-8.4	-0.95	i
CC(C)(C)S(=O)(=O)N1C[C@H]2C(=CC[C@@H]3C(=O)N(c4ccccc4)C(=O)[C@@H]32)[C@H]1CCO	i	nt	nt	nt	nt	nt
CC(=O)CC(=O)Nc1ncc(C(F)(F)F)cc1Cl	i	i	i	-7.5	-1.02	i
SMILES	KCNK3 block	KCNK9 block	KCNQ1 act	hERG rescue	Kir21 block	KCNQ1 inh
Cc1ccccc1Cn1c(O)c(N=NC(=S)Nc2ccccc2F)c2ccccc21	i	i	i	35.6*	-1.48	i
Cc1cc(NCCCn2ccnc2)n2nc(C)c(-c3ccccc3)c2n1	i	i	i	-15.4	-3.92	6*
CCCCC1(CC)SCC(=O)NC1=O (stereo unspecified)	i	nt	nt	nt	nt	nt
COc1ccc(NC(=S)NCCc2ccccc2OC)c(OC)c1	i	i	i	-10.0	-5.65*	i
Cc1cc(C)nc(SCc2ccc(C(=O)N/N=C/c3ccco3)cc2)n1	i	i	i	-7.6	-4.32*	i
C(=C\c1ccccc1)/CSc1nnc(-c2cnccn2)n1Cc1ccco1	i	i	i	-10.8	-5.27*	i
Clc1ccc(CN2CCC(Cc3ccccc3)CC2)cc1	i	i	i	-1.9	-7.51*	i
Cc1ccc(S(=O)(=O)N(C)C)cc1-n1c(SCC(=O)N(C)C)nc2ccccc2c1=O	i	i	i	-6.1	1.97	i
Cc1ccc(Cl)cc1NC(=O)N[C@@H](CC(C)C)C(=O)O	i	i	i	-10.1	-0.36	i
CCOC(=O)C1=NN(C(=O)c2ccc(C)cc2)C(O)(c2ccc(Cl)cc2)C1 (stereo unspecified)	i	i	79*	75.6*	0.42	i
c1ccc2c(c1)nc(N1CCCCC1)c1ccccc12	i	i	i	-3.6	2.26	i
O=C(Cc1coc2cc3c(cc12)CCC3)NC1CCCCCCC1	i	i	i	-4.2	1.66	i
CC(=O)c1cnc(Nc2nc(C)c3cc(C)c(C)cc3n2)nc1C	i	i	i	7.7*	0.01	i
CC(C)(/C=N/NC(=O)CSCc1ccc(Cl)cc1)CCC#N	i	i	i	5.1*	-1.13	i
CSc1ccc(-c2cccc([N+](=O)[O-])c2)nn1	i	i	i	-21.8	0.36	i
COC(=O)c1c(NC(=O)C(=O)NCCCN2CCOCC2)sc2c1CCCC2	i	i	i	-12.4	-4.98*	i
COc1ccc(C)cc1NCc1cccc(OC)c1OC	i	i	i	-5.7	0.05	i
CCN1CCN(CCOc2cccc(Oc3ccccc3)c2)CC1	i	i	i	-4.7	-4.49*	i
CCCOc1ccc(/C=C/c2c([N+](=O)[O-])c(=O)n(C)c(=O)n2C)cc1	i	i	i	-8.7	-0.2	i

Assay outcomes as filed in PubChem BioAssay.
